Laboratory results from ChEMBL document CHEMBL4145462, “Nitrogen-containing ecdysteroid derivatives vs. multi-drug resistance in cancer: Preparation and antitumor activity of oximes, oxime ethers and a lactam” (Eur J Med Chem, 2018).

Key:
[1] = Synergistic cytotoxicity against mouse L5178 cells expressing human ABCB1 assessed as combination index at ED75 using 3.75:1 test compound to doxorubicin ratio after 48 hrs by MTT-based checkerboard microplate method; type: functional
How it was run: (§1)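 Checkerboard microplate combinations of compound with doxorubicin at constant molar ratios. 5 × 10^4 cells/well in McCoy's 5A, 48 h at 37°C, 5% CO2. MTT added to 0.5 mg/mL final for 4 h, SDS/HCl overnight, OD read at 540 and 630 nm. Combination indices derived per ratio for 50%, 75% and 90% growth inhibition by median-effect analysis.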

[2] = Synergistic cytotoxicity against mouse L5178 cells assessed as combination index at ED90 using 37.5:1 test compound to doxorubicin ratio after 48 hrs by MTT-based checkerboard microplate method; type: functional; how it was run: as §1
[3] = Synergistic cytotoxicity against mouse L5178 cells expressing human ABCB1 assessed as combination index at ED50 using 3.75:1 test compound to doxorubicin ratio after 48 hrs by MTT-based checkerboard microplate method; type: functional; how it was run: as §1
[4] = Synergistic cytotoxicity against mouse L5178 cells expressing human ABCB1 assessed as combination index at ED90 using 7.5:1 test compound to doxorubicin ratio after 48 hrs by MTT-based checkerboard microplate method; type: functional; how it was run: as §1
[5] = Synergistic cytotoxicity against mouse L5178 cells expressing human ABCB1 assessed as combination index at ED75 using 30:1 test compound to doxorubicin ratio after 48 hrs by MTT-based checkerboard microplate method; type: functional; how it was run: as §1
[6] = Synergistic cytotoxicity against mouse L5178 cells assessed as combination index at ED75 using 600:1 test compound to doxorubicin ratio after 48 hrs by MTT-based checkerboard microplate method; type: functional; how it was run: as §1
[7] = Synergistic cytotoxicity against mouse L5178 cells assessed as combination index at ED50 using 300:1 test compound to doxorubicin ratio after 48 hrs by MTT-based checkerboard microplate method; type: functional; how it was run: as §1
[8] = Synergistic cytotoxicity against mouse L5178 cells assessed as combination index at ED50 using 600:1 test compound to doxorubicin ratio after 48 hrs by MTT-based checkerboard microplate method; type: functional; how it was run: as §1
[9] = Cytotoxicity against mouse L5178 cells expressing human ABCB1 after 48 hrs by MTT assay; type: functional, cell-based; details: L5178, 48 h
How it was run: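 Parental mouse lymphoma L5178 and the MDR line made by pHa MDR1/A retrovirus transfection, selected with 60 µg/L colchicine. Grown in McCoy's 5A with horse serum at 37°C, 5% CO2. 5 x 10^4 cells/well, serial compound dilutions, 48 h. MTT added to 0.5 mg/mL final for 4 h, then 10% SDS in 0.01 M HCl overnight, OD read at 540 and 630 nm. IC50 taken as median cytotoxic activity (Dm) from control lanes of checkerboard plates, n=2.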

[10] = tested on: HeLa; experiment: Antiproliferative activity against human HeLa cells after 72 hrs by MTT assay; type: functional, cell-based
How it was run: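 Cells grown in MEM with 10% FCS, 1% non-essential amino acids and 1% penicillin-streptomycin. Seeded at 5000 cells/well, exposed to 0.1–30.0 µM compound for 72 h. MTT (5 mg/ml solution) was then added for 4 h, formazan dissolved in DMSO, and absorbance read at 545 nm. Cisplatin served as positive control. IC50 came from sigmoidal dose–response fits (log inhibitor vs normalized response, variable slope).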

[11] = Synergistic cytotoxicity against mouse L5178 cells assessed as combination index at ED90 using 150:1 test compound to doxorubicin ratio after 48 hrs by MTT-based checkerboard microplate method; type: functional; how it was run: as §1
[12] = Synergistic cytotoxicity against mouse L5178 cells assessed as combination index at ED75 using 18.75:1 test compound to doxorubicin ratio after 48 hrs by MTT-based checkerboard microplate method; type: functional; how it was run: as §1
[13] = Synergistic cytotoxicity against mouse L5178 cells assessed as combination index at ED50 using 18.75:1 test compound to doxorubicin ratio after 48 hrs by MTT-based checkerboard microplate method; type: functional; how it was run: as §1
[14] = Synergistic cytotoxicity against mouse L5178 cells assessed as combination index at ED90 using 18.75:1 test compound to doxorubicin ratio after 48 hrs by MTT-based checkerboard microplate method; type: functional; how it was run: as §1
[15] = Synergistic cytotoxicity against mouse L5178 cells expressing human ABCB1 assessed as combination index at ED75 using 1.875:1 test compound to doxorubicin ratio after 48 hrs by MTT-based checkerboard microplate method; type: functional; how it was run: as §1
[16] = Synergistic cytotoxicity against mouse L5178 cells expressing human ABCB1 assessed as combination index at ED90 using 1.875:1 test compound to doxorubicin ratio after 48 hrs by MTT-based checkerboard microplate method; type: functional; how it was run: as §1
[17] = Synergistic cytotoxicity against mouse L5178 cells expressing human ABCB1 assessed as combination index at ED50 using 1.875:1 test compound to doxorubicin ratio after 48 hrs by MTT-based checkerboard microplate method; type: functional; how it was run: as §1

Structure (SMILES)	IC50 [10]	CI [1]	CI [2]	CI [3]	CI [4]	CI [5]	CI [6]	CI [7]	CI [8]	IC50 [9]	CI [11]	CI [12]	CI [13]	CI [14]	CI [15]	CI [16]	CI [17]
C=CCO/N=C1/C=C2C3=CC[C@H]([C@@]4(C)OC(C)(C)O[C@@H]4CCC(C)(C)O)[C@@]3(C)CC[C@@H]2[C@@]2(C)C[C@@H]3OC(C)(C)O[C@@H]3C[C@@H]12	> 30 µM	0.15	0.47	0.25	0.15	0.32	0.99	0.73	0.88	52.7 µM	0.8						
CCO/N=C1/C=C2C3=CC[C@H]([C@@]4(C)OC(C)(C)O[C@@H]4CCC(C)(C)O)[C@@]3(C)CC[C@@H]2[C@@]2(C)C[C@@H]3OC(C)(C)O[C@@H]3C[C@@H]12	30 µM	0.14	0.6	0.25	0.11	0.2	1.1	0.59	1.21	58.9 µM	0.56						
CC(C)(O)CC[C@H]1OC(C)(C)O[C@]1(C)[C@H]1CC=C2C3=C/C(=N\OC(C)(C)C)[C@@H]4C[C@H]5OC(C)(C)O[C@H]5C[C@]4(C)[C@H]3CC[C@@]21C	26.1 µM	0.26	0.64	0.31	0.23	0.38	0.89	0.77	0.83	65.4 µM	0.84						
CC(C)(O)CC[C@H]1OC(C)(C)O[C@]1(C)[C@H]1CC=C2C3=C/C(=N/OC(C)(C)C)[C@@H]4C[C@H]5OC(C)(C)O[C@H]5C[C@]4(C)[C@H]3CC[C@@]21C	20.7 µM	0.29	0.66	0.42	0.23	0.32	0.91	1.05	0.88	51.2 µM	0.79						
CCO/N=C1/C=C2[C@H](CC[C@]3(C)[C@@H]([C@@]4(C)OC(C)(C)O[C@@H]4CCC(C)(C)O)CC[C@@]23O)[C@@]2(C)C[C@@H]3OC(C)(C)O[C@@H]3C[C@@H]12	29.1 µM	0.16	0.45	0.27	0.17	0.23	0.83	0.8	0.75	42.2 µM	0.73				0.17	0.1	0.36

Compounds with a lower IC50 [10], results first:

IC50 [10]	Structure (SMILES)	CI [1]	CI [2]	CI [3]	CI [4]	CI [5]	CI [6]	CI [7]	CI [8]	IC50 [9]	CI [11]	CI [12]	CI [13]	CI [14]	CI [15]	CI [16]	CI [17]
15.4 µM	CO/N=C1/C=C2C3=CC[C@H]([C@@]4(C)OC(C)(C)O[C@@H]4CCC(C)(C)O)[C@@]3(C)CC[C@@H]2[C@@]2(C)C[C@@H]3OC(C)(C)O[C@@H]3C[C@@H]12	0.17	0.31	0.2	0.15	0.22	1.2	0.85	1.14	53.1 µM	0.64						
17.6 µM	C=CCO/N=C1/C=C2[C@H](CC[C@]3(C)[C@@H]([C@@]4(C)OC(C)(C)O[C@@H]4CCC(C)(C)O)CC[C@@]23O)[C@@]2(C)C[C@@H]3OC(C)(C)O[C@@H]3C[C@@H]12	0.19	1.2	0.23	0.19	0.22		0.93		49.3 µM	1.31	1.13	1.05	1.25			
